# Data reported in article PMC2748811 (The Biochemical journal, 2009).
# Several values for one entry are separate records, joined by “and”; a condition that tells them apart may be missing. Equal values may be shown once. Read-outs that look alike come from different tables or passages of the source.
# Tests used:
# [1] = system: HIV-1 PR (autoproteolysis); experiment: PR stability and autoproteolysis; format: biochemical; conditions: for autoproteolysis (SDS/PAGE): 20 h at 40 μM, 20 °C; for autoproteolysis (RP-HPLC–MS): after incubation in 150 mM ammonium acetate pH 5.4, results not shown
# How it was run: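 Wild-type and multi-drug-resistant HIV-1 PR incubated 16–24 h in ammonium acetate buffer, with or without 1 mM TCEP. Activity read with a fluorescent PR substrate, mean ± S.D. Cleavage checked on Coomassie-stained 10 % Bis/Tris SDS/PAGE. Alternatively, 37 °C samples were quenched with solid guanidine hydrochloride (6 M final) for RP-HPLC, gradient to 95 % solvent B, monitored at 205/276 nm and by electrospray MS.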
# HIV-1 PR dimerization = experiment: Size-exclusion chromatography elution of HIV-1 PRs; format: biochemical; conditions: 1 μM (PRT26A 2 μM); 37 °C 60 min
# PRT26A = conditions: read-out: dissociation constant (Kd); ref [30]; cited from earlier work
# [2] = target: T1, PRMDR (multi-drug-resistant HIV-1 PR) (Human immunodeficiency virus type 1 group M subtype B, UniProt P04585, A559V/I542V/I581L/K533R/L498I/L551P/L578M/V570T); format: biochemical; conditions: for relative potency at inducing monomer formation: dose–response data, results not shown
# PRWT = conditions: 5 min pre-incubation with ≤25 nM PRWT; ref [16]; cited from earlier work
# [3] = system: monomeric and dimeric forms of PR; conditions: 13C-labelled tryptophan residues of PR; ref [21]; cited from earlier work
# [4] = target: T1, PRMDR (multi-drug-resistant HIV-1 PR); experiment: PR activity with fluorescent PR substrate after peptide treatment; format: biochemical; conditions: 16 h at 37 °C, PRMDR 1 μM; for PR activity: untreated 2.6
# [5] = target: T1, PRMDR (multi-drug-resistant HIV-1 PR); format: biochemical; conditions: 25 μM P27; PRMDR 1 μM; 16 h at 37 °C; excitation 280 nm
# How it was run: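 PR_MDR (1 μM final) was incubated 16 h at 37 °C with 25 μM peptide dimerization inhibitor in 150 mM ammonium acetate containing 100 μg·ml⁻¹ BSA. An 8 μl sample was run by SEC in running buffer at pH 5.4, 0.35 ml·min⁻¹ isocratic. Fluorescence was read at 280 nm excitation and 350 nm emission, with emission spectra from 325–375 nm taken at each peak apex against reference spectra at 10.2 and 12 min. MS used SIM at m/z 1086 (10⁺).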
# [6] = system: PR dimerization within infected cells; conditions: fluorescence resonance energy transfer assay; ref [32]; cited from earlier work
# [7] = target: T1, PRMDR (multi-drug-resistant HIV-1 PR); conditions: ref [20]; cited from earlier work
# [8] = target: T1, PRMDR (multi-drug-resistant HIV-1 PR); experiment: Co-elution of inhibitors with PRMDR on size-exclusion chromatography; format: binding; conditions: for co-elution with PRMDR: MS detection
# How it was run: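 PR_MDR was diluted to 0.25–2 μM subunit concentration in 150 mM ammonium acetate (pH 5.4) with 0.1 mg·ml⁻¹ BSA (final). The active-site inhibitor came from a 1 mM stock in 100% DMSO. Samples were incubated at 37 °C, and 8 μl was injected onto a BioSep SEC3000 column run isocratically at 0.35 ml·min⁻¹ in the same buffer. Detection was by fluorescence and by MS in SIM mode on chosen molecular ions.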
# [9] = system: PRWT (wild-type HIV-1 PR); experiment: Co-elution of active-site inhibitors with PRWT on size-exclusion chromatography; format: binding; conditions: results not shown
# PRMDR dimer = format: binding, HIV-1; conditions: 16 h at 37 °C; for Kd: 150 mM ammonium acetate pH 5.4
# HIV-2 PR dimerization = experiment: Size-exclusion chromatography elution of oxidized HIV-2 PR; format: biochemical; conditions: after hydrogen peroxide treatment; results not shown
# [10] = 20 h at 37 °C, 150 mM ammonium acetate pH 5.4, 2 μM PR, n = 3
# [11] = 25 μM P27, PRMDR 1 μM, 16 h at 37 °C, MS
# [12] = PRMDR 0.25–2 μM, approximate, MS
molecule,measurement,setting,value
PRWT: wild-type HIV-1 PR,autoproteolysis (SDS/PAGE),[1]; 150 mM ammonium acetate pH 5.4,extensive autoproteolysis
same,PR activity lost,[1]; [10],more than 95%
same,autoproteolysis (RP-HPLC–MS),[1],substantial autoproteolysis
same,autoproteolysis,[1]; within 4 h of incubation,approx. 40%
PRT26A: autoproteolysis-resistant and monomeric HIV-1 PR,elution time by MS,HIV-1 PR dimerization,11.2 min and 11.0 min
same,Kd,PRT26A,> 1000 µM
CTLNF [reference compound],relative potency at inducing monomer formation,[2],P27 > CTLNF > Ac-CTLNF > Ac-TLNF
same,IC50,PRWT,150 µM
Ac-SEYL-OH,interaction with PR by NMR,[3],interaction of a peptide dimerization inhibitor (Ac-SEYL-OH) with both monomeric and dimeric forms of PR
PQITLRKKRRQRRRPPQVSFNFCTLNF [P27],"PRMDR elution time, dimer peak",[2]; [11],10.8 min
same,"PRMDR elution time, monomer peak",[2]; [11],11.3 min
same,monomer induced,"[2]; 25 μM P27, PRMDR at 0.5 μM",80%
same,monomer induced,"[2]; 25 μM P27, PRMDR at 1 μM",approx. 40%
same,time to clear evidence of monomer formation,[2]; 50 μM P27,≤ 4 h
same,time to maximum effect / plateau of monomer formation,"[2]; 50 μM P27, PR 1 μM",10 to 12 h
same,time of peak absolute amount of detectable monomer,"[2]; 50 μM P27, steadily decreased thereafter",6 to 8 h
same,PRMDR peak elution time,"[2]; 50 μM peptide, PRMDR 1 μM, 16 h at 37 °C, MS m/z 1086",11.3 min
same,total PRMDR not recovered after treatment as compared to untreated,"[2]; P27, PRMDR 1 μM, 16 h",approx. 20%
same,relative potency at inducing monomer formation,[2],P27 > CTLNF > Ac-CTLNF > Ac-TLNF
same,PR activity,[4]; 25 μM P27,1.85 RFU min^−1 · μg^−1
same,decrease in PRMDR enzyme activity,[4]; 50 μM P27,99%
same,PR activity,[4]; 50 μM P27,0.0 RFU min^−1 · μg^−1
same,"emission maximum λmax, dimer",[5],346 nm
same,"emission maximum λmax, monomer",[5],352 nm
same,block of PR dimerization within infected cells,[6],block PR dimerization within infected cells
same,inhibition of PRMDR activity,[7],inhibit PRMDR activity
CC(C)c1nc(CN(C)C(=O)N[C@H](C(=O)N[C@@H](Cc2ccccc2)C[C@H](O)[C@H](Cc2ccccc2)NC(=O)OCc2cncs2)C(C)C)cs1 [ritonavir],co-elution with PRMDR,[8],did not elute with PRMDR
same,co-elution with PRWT,[9],co-elute with PRWT
CC(C)(C)NC(=O)[C@@H]1C[C@@H]2CCCC[C@@H]2CN1C[C@@H](O)[C@H](Cc1ccccc1)NC(=O)[C@H](CC(N)=O)NC(=O)c1ccc2ccccc2n1 [saquinavir],co-elution with PRMDR,[8],did not elute with PRMDR
same,co-elution with PRWT,[9],co-elute with PRWT
Cc1ccccc1CNC(=O)[C@H]1N(C(=O)[C@@H](O)[C@H](Cc2ccccc2)NC(=O)c2cccc(O)c2C)CSC1(C)C [JE-2147],effect on PRMDR elution,"[2]; 1 μM JE-2147, PRMDR 0.25–2 μM, 16 h at 37 °C",PRMDR eluted as the earlier form (dimer)
same,"correlation coefficient, JE-2147 area vs PRMDR area by MS","[8]; MS, PRMDR dose–response",0.997
same,elution time of inhibitor co-eluting with PRMDR,"[8]; molecular ion of inhibitor by MS, PRMDR also 10.8 min",10.8 min
Ac-CTLNF [acetylated-CTLNF],relative potency at inducing monomer formation,[2],P27 > CTLNF > Ac-CTLNF > Ac-TLNF
"PRMDR: multi-drug-resistant HIV-1 PR with L10I, K45R, I54V, L63P, A71V, V82T, L90M and I93L",autoproteolysis (SDS/PAGE),[1]; 150 mM ammonium acetate pH 5.4,remained intact
same,PR activity after incubation,[1]; [10],remained unaffected
same,autoproteolysis (RP-HPLC–MS),[1],remained intact
same,"elution time, earlier-eluting (dimer) PRMDR peak",PRMDR dimer; [12],~10.8 min
same,"elution time, later-eluting (monomer) PRMDR peak",PRMDR dimer; [12],~11.3 min
same,Kd,"PRMDR dimer; read-out: apparent Kd for dimer dissociation, as dimeric concentration, dimeric concentration",~0.25 µM
same,Kd,"PRMDR dimer; read-out: apparent Kd for dimer dissociation, monomeric concentration",~0.5 µM
same,elution time by MS,HIV-1 PR dimerization,10.8 min
"Ac-TLNF [acetylated-TLNF, reference compound]",relative potency at inducing monomer formation,[2],P27 > CTLNF > Ac-CTLNF > Ac-TLNF
CSC[C@H](NC(=O)COc1cccc2cnccc12)C(=O)N[C@@H](Cc1ccccc1)[C@H](O)C(=O)N1CSC[C@H]1C(=O)NC(C)(C)C [KNI-272],co-elution with PRMDR,[8],did not elute with PRMDR
same,co-elution with PRWT,[9],co-elute with PRWT
"PRHIV-2-OX: oxidized HIV-2 PR (protein, UniProt P04584 514-612, looked up, Protease oxidized) Protease: PQFSLWKRPVVTAYIEGQPVEVLLDTGADDSIVAGIELGNNYSPKIVGGIGGFINTKEYKNVEIEVLNKKVRATIMTGDTPINIFGRNILTALGMSLNL",elution of oxidized HIV-2 PR,HIV-2 PR dimerization,consistent with a monomeric form of the PR
